Laboratory results as given in ChEMBL document CHEMBL1139977, “Synthesis and RET protein kinase inhibitory activity of 3-arylureidobenzylidene-indolin-2-ones” (Bioorg Med Chem Lett, 2007).
Active and inactive are the calls of the source. The rule behind the calls is not given here.

Legend:
NIH3T3MEN2A = test: Reversion of RET C634R mutant oncogene-transformed morphologic phenotype of mouse NIH3T3MEN2A cells at 10 uM after 72 hrs; type: functional, cell-based
[1] = Antiproliferative activity against RET C634R mutant oncogene-transformed mouse NIH3T3MEN2A after 72 hrs; type: functional
Procedure, shortened: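 Cells kept at 37 °C in 10% CO2 in DMEM. NIH3T3MEN2A were grown with 5% serum; parental NIH3T3 and NIH3T3H-RAS with 10% calf serum. Compounds were dissolved in DMSO and diluted in medium to 0.5% solvent final.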

NIH3T3 [2] = test: Antiproliferative activity against mouse NIH3T3 after 72 hrs; conditions: NIH3T3, 72 h
NIH3T3 [3] = test: Antiproliferative activity against H-RAS transformed mouse NIH3T3 cells after 72 hrs; conditions: NIH3T3, 72 h
[4] = target: T1, Proto-oncogene tyrosine-protein kinase receptor Ret (Homo sapiens, UniProt P07949); test: Inhibition of RET in mouse NIH3T3MEN2A cells; type: cell-based
[5] = target: T1, Proto-oncogene tyrosine-protein kinase receptor Ret; test: Inhibition of RET in mouse NIH3T3MEN2A cells up to 3 uM; type: cell-based
Procedure, shortened: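 NIH3T3MEN2A cells (DMEM with 5% serum, 37 °C, 10% CO2) were exposed to vehicle or a range of concentrations for 24 h, with DMSO at 0.5% final. Whole-cell lysates were Western blotted for Ret autophosphorylation with anti-pTyr (4G10) and anti-pRet-Tyr1062 antibodies, and Ret protein expression was also probed.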

T1 sequence (P07949 whole entry): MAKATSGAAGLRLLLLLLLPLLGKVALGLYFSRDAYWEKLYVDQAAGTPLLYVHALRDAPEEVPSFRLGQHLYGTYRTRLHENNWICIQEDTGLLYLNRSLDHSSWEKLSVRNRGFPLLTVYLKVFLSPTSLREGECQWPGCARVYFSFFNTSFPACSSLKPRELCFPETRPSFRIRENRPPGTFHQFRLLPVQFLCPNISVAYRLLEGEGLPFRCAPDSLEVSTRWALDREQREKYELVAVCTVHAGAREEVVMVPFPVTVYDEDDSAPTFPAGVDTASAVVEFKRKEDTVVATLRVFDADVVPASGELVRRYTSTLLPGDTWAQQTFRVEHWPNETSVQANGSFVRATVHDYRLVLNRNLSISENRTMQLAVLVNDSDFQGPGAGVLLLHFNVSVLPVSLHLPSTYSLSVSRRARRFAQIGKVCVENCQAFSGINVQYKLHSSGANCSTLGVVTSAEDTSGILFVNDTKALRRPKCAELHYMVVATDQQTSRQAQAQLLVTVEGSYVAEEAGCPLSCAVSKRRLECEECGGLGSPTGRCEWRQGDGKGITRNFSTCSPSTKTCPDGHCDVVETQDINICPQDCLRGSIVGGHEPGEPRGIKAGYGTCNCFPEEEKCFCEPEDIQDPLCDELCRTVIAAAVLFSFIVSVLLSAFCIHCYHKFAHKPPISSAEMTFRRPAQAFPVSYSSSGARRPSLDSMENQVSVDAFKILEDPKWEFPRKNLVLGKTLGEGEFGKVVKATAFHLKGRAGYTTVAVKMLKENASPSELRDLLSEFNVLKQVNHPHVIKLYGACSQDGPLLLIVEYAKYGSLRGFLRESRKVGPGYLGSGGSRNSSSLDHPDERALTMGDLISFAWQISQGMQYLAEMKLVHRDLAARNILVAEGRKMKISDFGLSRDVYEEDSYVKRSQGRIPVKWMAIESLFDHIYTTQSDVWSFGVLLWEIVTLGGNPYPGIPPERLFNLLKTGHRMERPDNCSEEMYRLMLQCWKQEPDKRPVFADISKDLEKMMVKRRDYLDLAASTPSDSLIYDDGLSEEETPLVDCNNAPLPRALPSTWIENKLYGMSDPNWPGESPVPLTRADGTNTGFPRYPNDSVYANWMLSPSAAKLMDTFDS

Structure (SMILES)	Activity (NIH3T3MEN2A)	IC50 [1]	IC50 (NIH3T3 [2])	IC50 (NIH3T3 [3])	IC50 [4]	Activity [5]
COc1cc2c(cc1OC)/C(=C\c1ccc(O)cc1)C(=O)N2	Active	3.6 µM	16.3 µM	19.7 µM	0.17 µM	–
COc1cc2c(cc1OC)/C(=C\c1ccc(NC(=O)Nc3ccccc3)cc1)C(=O)N2	Active	4.6 µM	14 µM	8.7 µM	–	–
O=C(Nc1ccccc1)Nc1ccc(/C=C2\C(=O)Nc3ccc(Cl)cc32)cc1	inactive	> 40 µM	–	–	–	–
COc1cc2c(cc1OC)/C(=C\c1ccc(NC(=O)Nc3ccncc3)cc1)C(=O)N2	inactive	4.7 µM	–	–	–	–
O=C(Nc1ccccc1)Nc1ccc(/C=C2\C(=O)N(O)c3ccccc32)cc1	inactive	7.5 µM	–	–	–	–
COc1cc2c(cc1OC)/C(=C\c1ccc(NC(=O)N3CCN(C)CC3)cc1)C(=O)N2	Active	15.8 µM	–	–	> 3 µM	–
COc1cc2c(cc1OC)/C(=C\c1ccc(NC(=O)Nc3ccc(F)cc3)cc1)C(=O)N2	inactive	6.1 µM	–	–	–	–
COc1cc2c(cc1OC)/C(=C\c1ccc(NC(=O)Nc3ccc4c(c3)OCO4)cc1)C(=O)N2	inactive	19.4 µM	–	–	–	–
COc1cc2c(cc1OC)/C(=C\c1ccc(C(=O)Nc3ccccc3)cc1)C(=O)N2	inactive	12.2 µM	–	–	–	–
COc1ccc(NC(=O)Nc2ccc(/C=C3/C(=O)Nc4cc(OC)c(OC)cc43)cc2)cc1	Active	3.6 µM	14.7 µM	12.3 µM	–	–
COc1cc2c(cc1OC)/C(=C\c1ccc(NC(=O)Nc3ccc(N(C)C)cc3)cc1)C(=O)N2	inactive	> 40 µM	–	–	–	–
O=C(Nc1ccccc1)Nc1ccc(/C=C2/C(=O)Nc3ccccc32)cc1	inactive	10 µM	–	–	–	–
COc1cc2c(cc1OC)C(Cc1ccc(NC(=O)Nc3ccccc3)cc1)C(=O)N2 (stereo unspecified)	inactive	21.5 µM	–	–	–	–
COc1cc2c(cc1OC)N(C)C(=O)/C2=C/c1ccc(NC(=O)Nc2ccccc2)cc1	Active	4.1 µM	6.6 µM	5.4 µM	–	inactive
O=C(Nc1ccccc1)Nc1ccc(/C=C2\C(=O)Nc3ccccc32)cc1	inactive	> 40 µM	–	–	–	–
